KCNK9 block: human KCNK9 channel inhibition | HEK293 KCNK9, FluxOR thallium flux fluorescence; active compounds read low | B-score at 10 µM | 310,000 compounds, 1.2% hits;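 active = ratio B-score over 3 SD below the library mean, with starting fluorescence within 5 SD of its mean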;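 note: negative B-score means less thallium flux so channel inhibition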
KCNQ1 act: human KCNQ1 channel potentiation or activation; P51787; CHO-K1 KCNQ1, thallium flux FluxOR fluorescence; active compounds read high; B-score at 10 µM; 310,000 compounds, 0.35% hits;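 active = fluorescence ratio B-score, a plate-corrected score, at least three library SD, with initial intensity B-score within 5 SD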
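Material: CHO-K1 cells stably expressing KCNQ1. Medium: assay buffer for compound exposure, DMSO matched across wells. Reagent: K+/Tl+ depolarizing stimulus. Compound dosing: single-concentration screen. Times: 37 °C overnight plating, 90-min dark dye load, 20-min compound pretreatment. Technique: FluxOR Tl+ flux fluorescence.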
KCNQ1 inh: human KCNQ1 channel inhibition. P51787. CHO-K1 KCNQ1, FluxOR thallium flux fluorescence; active compounds read high. B-score at 10 µM. 310,000 compounds, 1.3% hits. AID 2642;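 active = compounds whose thallium flux B-score, printed positive for inhibition, exceeds three library SD while starting fluorescence stays within three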;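 note: channel opened by potassium depolarization with thallium stimulus after 20 min compound exposure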
KCNK3 inh: human KCNK3 channel inhibition, primary screen | CHO-KCNK3 thallium flux, FluxOR fluorescence; active compounds read low | B-score at 10 µM | O14649 | 340,000 compounds, 0.84% hits | AID 602410;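 active = B-score under library mean minus 4 SD, starting fluorescence ratio at most library mean plus 5 SD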;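 note: more negative B-score means stronger inhibition of thallium flux through KCNK3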
Target sequence (O14649 whole entry, looked up): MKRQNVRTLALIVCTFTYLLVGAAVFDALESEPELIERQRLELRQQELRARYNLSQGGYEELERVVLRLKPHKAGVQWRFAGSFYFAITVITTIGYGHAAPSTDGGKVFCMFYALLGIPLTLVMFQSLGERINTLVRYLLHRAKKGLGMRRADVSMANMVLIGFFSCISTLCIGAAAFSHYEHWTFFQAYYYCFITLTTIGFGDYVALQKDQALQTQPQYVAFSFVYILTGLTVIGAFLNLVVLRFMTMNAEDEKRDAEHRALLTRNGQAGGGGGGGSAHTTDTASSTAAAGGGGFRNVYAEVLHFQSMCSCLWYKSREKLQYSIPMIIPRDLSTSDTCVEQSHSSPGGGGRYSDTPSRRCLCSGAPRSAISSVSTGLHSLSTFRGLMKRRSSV
hERG rescue: shields human hERG channel from block by proarrhythmic agents | CHO-hERG, FluxOR thallium flux, dofetilide IC70 present | Q12809 | AID 1511 | activation (rescue from dofetilide block), less the hit threshold, % at 10 µM | 310,000 compounds, 0.51% hits;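 active = activation above the mean of controls blocked by dofetilide plus 5 SD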;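 note: thallium influx through hERG after potassium depolarization seen as dye fluorescence rise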
Kir21 inh: Kir2.1 (mouse) channel inhibition; HEK293-Kir2.1, FluxOR thallium flux fluorescence; active compounds read low; P35561; AID 1672; 310,000 compounds, 0.85% hits; B-score at 10 µM;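 active = fluorescence ratio B-score at or below minus 3 SD of library scores, with starting-brightness B-score within 2 SD, cut at about -4.2 in these data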;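 note: channel flux triggered by added potassium and thallium sulfate stimulus; B-score of peak minus minimum fluorescence over baseline after thallium stimulus; more negative B-score means stronger Kir2.1 block with less thallium influx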
Active calls of the source: *; i = inactive; x = not tested or not shown. Rows were chosen to be rich in hits. Some 3.7% of all compounds tested hit in one or more screens of this group.

SMILES	KCNK9 block	KCNQ1 act	KCNQ1 inh	KCNK3 inh	hERG rescue	Kir21 inh
COc1ccc(NC(=O)CCc2nnc3ccc(N4CCN(c5cccc(OC)c5)CC4)nn23)cc1	i	i	i	i	-25	-0.57
COc1ccc(OC)c(S(=O)(=O)Nc2ccccc2SC)c1	i	i	i	i	-12	-4.6*
COc1ccccc1/C=N/NC(=O)CSc1cc(C)nc2ccccc12	i	i	i	i	-11	-0.06
O=C(NCCCl)Nc1ccc(Cl)c([N+](=O)[O-])c1	i	i	10*	i	-15	1.3
Cc1ccc(-c2nc3cccnc3o2)cc1NC(=O)COc1ccc(C(C)(C)C)cc1	i	i	9*	i	-6	0
Cc1ccc(C(OCC(O)CN2CCCCC2)c2ccccc2)cc1 (stereo unspecified)	i	i	i	i	-8	-2.5
O=[N+]([O-])c1ccc(C2CC(c3ccccc3)=Nc3ccccc3S2)cc1 (stereo unspecified)	-7.9*	i	i	i	-9	-0.82
Oc1ccccc1CN1CCC(C(O)(c2ccccc2)c2ccccc2)CC1	i	i	i	i	-9	-5.2*
COc1ccc(NC(=O)C2=NN(c3ccccc3)C(=O)CC2)cn1	x	x	x	i	x	x
CN(Cc1ccccc1O)CC1CCCN(CCc2ccc(Cl)cc2)C1 (stereo unspecified)	i	i	i	i	-16	-15*
O=C(Oc1ccc(/C=N/Nc2ccccc2)cc1)c1ccccc1	i	i	i	i	-13	-4.6*
Cc1cccc(NC(=S)NNC(=O)c2cc3c(s2)CCC(C)C3)c1C (stereo unspecified)	i	11*	i	i	-12	1.3
Cc1ccc2c(c1)N(C(=O)CCC(=O)N1CCN(c3ccccc3)CC1)CCO2	i	i	i	i	-11	0.02
O=C(Nc1ncc([N+](=O)[O-])s1)c1ccccc1Br	i	i	8*	i	-13	-0.62
CCN(CC(=O)Nc1ccc(NC(C)=O)cc1)C(=O)c1ccccc1CCc1ccccc1	i	i	i	i	-3	-1.5
COC(=O)CSc1nc(N)c(C#N)c(-c2ccco2)c1C#N	i	i	i	i	-18	0.13
O=C(Nc1ncc(Br)s1)C(Cc1ccccc1)n1cccc1 (stereo unspecified)	i	31*	i	i	11*	-1.5
Cc1nc(N2CCN(Cc3ccccc3)CC2)nc2c1C(=O)CC(c1ccco1)C2 (stereo unspecified)	i	i	i	i	-12	-5.3*
N/C(=N\O)c1ccc(NC(=O)c2cccs2)cc1	i	i	i	i	46*	0.13
Cc1noc(C)c1COc1ccccc1C(=O)NCCOc1ccccc1F	x	x	x	i	x	x
CSC1=C(C#N)C(c2ccccc2Cl)C2=C(N1)c1ccccc1C2=O (stereo unspecified)	i	i	i	i	-19	-1.6
C/C(=N\NC(=O)c1ccccc1O)c1ccc(Br)s1	i	i	i	i	5.4*	2.7
CCOc1ccccc1NC(=O)COC(=O)CN1C(=O)NC(C)(C)C1=O	x	x	x	i	x	x
CC(=O)c1cccc(CN(C)CC2CCCN(CCc3ccccc3C)C2)c1 (stereo unspecified)	i	i	i	i	-1	-6.5*
CC[n+]1c(/C=C2/C=C(C)CC(C)(C)C2)sc2ccc(OC)cc21	i	i	10*	i	-29	-6
SMILES	KCNK9 block	KCNQ1 act	KCNQ1 inh	KCNK3 inh	hERG rescue	Kir21 inh
CCOC(=O)c1cc(-c2ccccc2)sc1NC(=O)C(C)Sc1nnc(C)s1 (stereo unspecified)	-7*	i	i	i	-9	-1
COC(=O)C1=C(C)N=C2SC(C#N)=C(N)N2C1c1cccc(OC)c1 (stereo unspecified)	i	i	i	i	-11	2.1
CCC1CCCCN1c1nc(-c2ccncc2)nc2ccccc12 (stereo unspecified)	-6.8*	i	i	i	-15	-2.3
Cc1cccc(NC(=S)NNC(=O)c2csc3c2CCC(C)C3)c1 (stereo unspecified)	i	20*	i	i	-1	-1.3
CNC[C@@H](Cc1ccccc1)NC[C@@H](CC1CCCCC1)NCCCc1ccccc1	-8.1*	i	7*	i	-25	-11*
O=C(Nc1ccccc1N1CCN(c2ccc(F)cc2)CC1)C12CC3CC(CC(C3)C1)C2	-7*	i	i	i	-9	-1.4
O=[N+]([O-])/C=C1\C=CC=CN1Cc1ccc(Cl)cc1	i	i	i	i	-1	-1.5
CC1=CC2=NC(=O)/C(=C\c3cc(C)n(-c4cccc(Cl)c4)c3C)C(=N)N2O1	i	i	i	i	-5	-1.8
COc1ccc(C(=O)N/N=C/c2ccccc2OC(=O)c2ccccc2)cc1	-14*	i	i	i	-8	0.32
Cc1c2ccccc2cc[n+]1CCCS(=O)(=O)[O-]	i	i	i	i	-10	0.3
CCOC(=O)c1c(NC(=O)C2=COCCO2)sc2c1CCN(C(=O)OC)C2	i	i	i	i	-12	-0.91
COc1ccc(CN(C)CC2CCCN(CCc3ccc(Cl)cc3)C2)cc1OC (stereo unspecified)	i	i	i	i	-5	-6.2
O=C(c1ccco1)N1CCN(C(=O)c2ccccc2OCc2ccc(Cl)cc2)CC1	i	i	i	i	-15	0.02
Clc1ccc(CONc2ncnc3nonc23)c(Cl)c1	i	i	7*	i	-25	-1.6
O=C(c1ccco1)N1CCN(S(=O)(=O)c2ccc(S(=O)(=O)NC3CCCCC3)cc2)CC1	i	i	i	i	-7	0.96
Cc1cccc(C(=O)NNC(=S)NC(=O)c2cccs2)c1	i	i	i	i	-4	0.93
Cc1nn(C(C)C(=O)N/N=C/c2ccc(N(C)C)cc2)c(C)c1[N+](=O)[O-] (stereo unspecified)	-7.9*	i	i	i	0	-1.4
COc1ccc(N(C)C(=O)c2ccc3c(Cl)c4c(nc3c2)CCCC4)c(OC)c1	i	i	i	i	-14	1
COc1cccc(NC(=O)CN(C)C(=O)c2cc(-c3ccccc3)nn2-c2ccccc2)c1	x	x	x	i	x	x
O=C(Nc1nnc(Cc2ccccc2)s1)c1ccco1	i	i	i	i	1	0.84
CCN(N=O)[C@@H](Cc1ccccc1)CN(N=O)[C@@H](Cc1ccccc1)CN(C)N=O	i	i	i	i	-7	-0.58

Compound activity: PubChem, Johns Hopkins Ion Channel Center
